# Screening data: PubChem, several laboratories
# TbMetRS inhib – Trypanosoma brucei MetRS inhibition. inhibition, % at 11.9 µM. AID 624268. hit rate 0.4% among 360,000. purified T. brucei MetRS, ATP depletion, Kinase-Glo luminescence;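 active = inhibition above a per-plate cutoff of the control wells' mean inhibition plus 3 SD, cut at about 5.5% in these data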
#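 Material: parasite MetRS enzyme / Replication: singlicate, one well per compound / Signal: luminescence of leftover ATP / Schedule: 2 h aminoacylation at 25 °C after 15 min preincubation / Medium: HEPES-MgCl2-KCl buffer plus DTT, spermine, BSA, pyrophosphatase / Doses: 11.9 µM single point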
# MPTP block – inhibitors of mitochondrial permeability transition pore | isolated mouse mitochondria, Ca2+ swelling absorbance, 30 min | inhibition, % at 10 µM | hit rate 1.4% among 360,000 | AID 602449;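 active = inhibition of 50% or more, scaled per plate between neutral and stimulator controls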
# WT yeast gro inh – growth inhibition of WT yeast, mitochondrial fusion screen; mitochondrial fusion phenotypic screen, WT strain; inhibition, % at 10 µM; hit rate 2.1% among 190,000; AID 1362; in the data active = inhibition above about 58%; tested in S. cerevisiae
# CHOP inh – blocks CHOP induction under ER stress; CHO-K1 CHOP-promoter luciferase, tunicamycin-induced, 15-18 h; hit rate 3.8% among 220,000; AID 2732; inhibition, % at 10 µM;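 active = compounds that reduced the stress-induced luciferase reporter signal by more than about 70% of percent inhibition, limit read from the data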
# EBV gp42 inh – blocks Epstein-Barr virus glycoprotein 42 binding; inhibition, % (tested at 21.74 µM); hit rate 0.42% among 220,000; Fluorescence polarization binding assay, mP read-out; AID 1085; in the data active = inhibition above about 50%
# Target sequence (Q1HVG2 whole entry, looked up): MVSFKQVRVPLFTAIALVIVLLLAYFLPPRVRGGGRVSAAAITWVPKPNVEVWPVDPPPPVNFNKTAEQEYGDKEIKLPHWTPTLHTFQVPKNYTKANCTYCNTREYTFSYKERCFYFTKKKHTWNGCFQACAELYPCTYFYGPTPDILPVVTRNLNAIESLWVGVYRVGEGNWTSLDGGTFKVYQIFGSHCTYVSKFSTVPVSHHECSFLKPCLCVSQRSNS
# NR3A LBD binder – NR3A (human) ligand-binding domain modulation | NR3A LBD differential scanning fluorimetry, Tm shift; 0% = protein alone, 100% = glycine-bound protein | Tm shift relative to glycine control, % at 25 µM | hit rate 2.5% among 340,000 | AID 1259313;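 active = melting temperature shift of at least 10% of the positive control shift, at one fixed dose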
# Hits are given with their value; i = inactive; nt = no result shown; ! = a repeat was not active. In the library only some 6.4% were active in any assay of this set; here they are far more common.
SMILES,TbMetRS inhib,MPTP block,WT yeast gro inh,CHOP inh,EBV gp42 inh,NR3A LBD binder
COc1ccc(O)c(-c2cc(C(F)(F)C(F)F)nc(-c3ccccc3)n2)c1,i,i,i,i,i,i
Oc1ccc(C[C@H]2CN([C@@H](Cc3ccccc3)CN3CCC[C@@H]3CN3C(=S)NC[C@@H]3Cc3ccccc3)C(=S)N2CC2CCCCC2)cc1,i,i,nt,nt,nt,nt
O=C(Nc1ccc(S(=O)(=O)N2CCOCC2)cc1)c1ccc(F)cc1,i,i,nt,nt,nt,38
COc1ccccc1-c1nc2s/c(=C\c3cccs3)c(=O)n2n1,i,i,i,83,i,i
Cc1ccc(NC(=O)COC(=O)C2COc3ccccc3O2)cc1S(=O)(=O)N1CCOCC1 (stereo not given),i,i,i,i,i,i
CCCN1CCN(c2ccc([N+](=O)[O-])cc2C#N)CC1,i,i,i,i,i,i
COc1ccccc1C(=O)NCCCNC(=O)c1cnccn1,i,i,nt,nt,nt,i
CCN(CC)c1cc2nc(C)n(Cc3ccccc3)c(=O)c2cc1NC(=O)C1CC1,i,i,i,i,i,i
O=C(O)c1cccc(-n2cccc2/C=C2/NC(=O)N(c3ccc(Cl)cc3)C2=O)c1,i,i,i,i,95,i
Cc1ccc(NC2=C/C(=N/S(=O)(=O)c3cccs3)c3ccccc3C2=O)cc1C,i,i,i,i,i,i
C=CCN(C(=O)CNC(=O)c1ccco1)C(C(=O)NC1CCCCC1)c1ccccc1 (stereo not given),i,i,i,i,i,i
COc1cc2ccccc2cc1C(=O)OCC(=O)c1c(N)n(C)c(=O)n(C)c1=O,i,i,nt,nt,nt,i
CCOC(=O)c1c(NC(=O)c2ccccc2Cl)sc2c1CCc1ccccc1-2,i,i,i,i,i,i
COc1ccccc1NC(=O)Nc1nnc(CC(=O)Nc2ccccc2C)s1,i,i,i,i,i,i
C=C(C)COc1ccc(-c2nc(N)ncc2-c2ccc(OC)cc2)c(O)c1,nt,nt,84,103,i,nt
CC(=O)OC1COC(N2CCc3cc(Br)c([N+](=O)[O-])cc32)C(OC(C)=O)C1OC(C)=O (stereo not given),i,i,nt,89.0,i,i
CCn1c(NC(=O)c2ccc(F)cc2)c2ccccc2nc1=O,i,i,58.2,i,i,i
Cc1occc1C(=O)Nc1ccc(OCc2ccccc2)cc1,i,i,i,i,i,26
O=C(NNC(=S)NC(=O)C12CC3CC(CC(C3)C1)C2)c1ccncc1,i,i,80,i,i,i
N#CC(C#N)=C1C=CC=CN1/C(=C\c1ccco1)C(=O)c1ccccc1,i,i,i,110,i,i
O=C(O)c1cc(C(=O)O)c(-c2ccccc2)c(C(=O)O)c1,i,i,nt,i,i,i
O=C1/C(=C/c2ccccc2)Nc2ccccc21,i,i,i,i,i,i
S=C(Nc1cccc2ccccc12)Nc1cccc2ccccc12,i,i,nt,nt,nt,i
COc1ccc(NS(=O)(=O)c2cc(NC(=O)/C=C/c3cccs3)ccc2N2CCOCC2)cc1,i,i,i,i,i,30
CCOCc1c(C(=O)OCC(=O)NCc2ccc(F)cc2)oc2ccccc12,i,i,nt,nt,nt,i
SMILES,TbMetRS inhib,MPTP block,WT yeast gro inh,CHOP inh,EBV gp42 inh,NR3A LBD binder
COCCNS(=O)(=O)c1ccc2c3c(cccc13)C(=O)N2C,i,i,i,i,i,i
Fc1cccc(Nc2ncnc3[nH]ncc23)c1,i,i,i,i,i,i
CSc1cc(C)n(-c2ccccc2)c(=S)c1C(C)=O,i,i,i,i,i,12
CCOC(=O)C1=C(CC)Nc2ccccc2N=C1NC(=O)c1cc(S(=O)(=O)N2CCOCC2)ccc1C,i,i,nt,nt,nt,i
O=C(CCCOc1ccccc1)N1CCN(c2ccccc2)CC1,i,i,i,i,i,i
CCCOc1ccc(-c2nc(-c3ccc(N)cc3)cs2)cc1,nt,nt,nt,i,i,nt
O=C(NCCO)C(=O)NCC1OCCCN1S(=O)(=O)c1cc(F)ccc1F (stereo not given),i,i,nt,nt,nt,136
COC(=O)c1ccc2c(=O)sc(N3CCC(C(N)=O)CC3)nc2c1,i,i,i,i,85,i
CC(=O)Nc1ccc(S(=O)(=O)Nc2nc3cc4c(cc3nc2Cl)OCCO4)cc1,i,i,nt,i,i,i
CCC(C)n1c(NC(=O)c2ccccc2)c(C#N)c2nc3ccccc3nc21 (stereo not given),i,i,nt,nt,nt,i
CC(C)CNC(=O)c1cccc(NC(=O)c2ccc(NC(=O)c3ccco3)cc2)c1,i,i,i,i,i,23.4
O=CN(/C=C1\Sc2ccccc2C1=O)Cc1ccccc1,i,i,i,i,i,22
CN1CCc2c1nc1ccccc1c2N (tested in a mixture with another compound),i,i,nt,nt,nt,i
Cc1ccc(C2CC(=O)c3cnc(NC(=O)c4ccco4)nc3C2)cc1 (stereo not given),i,i,i,i,i,i
COc1ccccc1-c1sc2ccccc2c1-c1ccc(O)cc1,i,i,nt,nt,nt,i
Brc1cc(Br)c2nc(-c3cccs3)ccc2c1,i,i,i,i,i,i
COc1ccc(Nc2ccc(Nc3ccc(OC)cc3)nn2)cc1,i,i,i,i,i,27
COc1cc(NC(=S)NCCc2c[nH]c3ccccc23)c(OC)cc1Cl,i,i,i,i,i,36
CCOc1ccc(-n2c(C)c(C(=O)OC)c3cc(O)ccc32)cc1,i,i,nt,81,i,i
Cc1cccc(-n2nc(C(=O)c3ccco3)cc(-c3nc4ccccc4[nH]3)c2=N)c1,i,i,i,i,i,i
O=C(O)/C=C/C(=O)NC1CCCCC1,i,i,i,i,i,i
Cc1ccc2cc(CN(CCO)Cc3nnnn3Cc3ccc(F)cc3)c(=O)[nH]c2c1,i,i,i,i,i,i
O=C(c1ccc(COc2ccccc2Cl)o1)N1CCN(Cc2ccc3c(c2)OCO3)CC1,i,i,i,73.0!,i,15.4!
CCOc1ccc(NC(=O)c2cccc3ccccc23)cc1,i,i,nt,nt,nt,42
Cn1c(=O)c2c(nc(N3CCc4ccccc4C3)n2Cc2ccc(Br)cc2)n(C)c1=O,i,i,i,i,i,10.9
SMILES,TbMetRS inhib,MPTP block,WT yeast gro inh,CHOP inh,EBV gp42 inh,NR3A LBD binder
O=C(O)CC(SCc1ccc(C(=O)O)o1)C(=O)O (stereo not given),i,i,i,i,i,i
COC(=O)c1c(NC(=O)c2nc3nc(C)cc(C(F)F)n3n2)sc2c1CCC2,i,i,59.6,i,i,i
CC#CCN1c2ccccc2[C@]23C[C@@H](C(=O)OC)N(C(=O)NCCBr)C2=NC(C(=O)OC)=C(C(=O)OC)[C@H]13,i,i,nt,nt,nt,i
Oc1ccccc1C=NC1=NN(c2cccc(C(F)(F)F)c2)CC1,i,i,i,i,113,i
COc1cc(Cl)cc(/C=C/c2ccc3ccccc3n2)c1OC(C)=O,i,i,60.5,i,i,i
N/C(=N\c1nc2ccccc2o1)NC(=O)c1ccc([N+](=O)[O-])cc1,i,i,nt,i,i,i
O=C(NCc1n[nH]c(=S)n1-c1cccc(Cl)c1)c1cccs1,i,i,i,i,i,i
CN(C)CCCN(C(=O)CCc1ccccc1)c1nc2ccc(F)cc2s1,i,i,89.0,i,i,i
CC1=CC(C)(C)N(C(=O)c2ccccc2)c2ccc(C)cc21,i,i,i,i,i,i
COC(=O)c1sc(NC(=O)CSc2nnnn2-c2cccc(OC)c2)nc1C,i,i,i,i,i,i
O=C(N/N=C/c1cccc(O)c1)c1cc(-c2ccccc2)nc2ccccc12,i,i,nt,nt,nt,14.6
